Reference: article PMC3777270 (Biomaterials, 2010)

Test system: S. aureus strain MZ100
Assay: In vitro S. aureus biofilm formation on coated Ti slides
Type: cell-based, Staphylococcus aureus
Conditions: 5 h exposure to S. aureus, 0.1% crystal violet; for macroscopic appearance of crystal violet stained wells: digital photographs; for cell attachment in phase-contrast micrographs: 630×
Outline: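 Wells were formed on 20 nm Ti-coated glass slides with adhesive silicone isolators. PEGylated mono-, di- or tetravalent Ti-binding peptide coatings (500 μL) were applied in triplicate, held 2 h at RT and washed twice with PBS; uncoated Ti was included. Overnight TSB culture was diluted to ~5 × 10^7 CFU/mL in TSB + 0.2% glucose, then 5 h at 37 °C in a humidified chamber.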

| Substance | macroscopic appearance of crystal violet stained wells | cell attachment in phase-contrast micrographs |
| --- | --- | --- |
| (SKHKGGKHKGGKHKG)2K)2KSSGK(Biotin) –GGC–PEG [TBP4–PEG] | remained largely clear with small, disperse patches of staining | significantly fewer adhered bacteria |
| (SKHKGGKHKGGKHKG)2KSSGK(Biotin) –GGC–PEG [TBP2–PEG] | thick, dense biofilm | slight decrease in cell density |
| SKHKGGKHKGGKHKGSSGK(Biotin) –GGC–PEG [TBP1–PEG] | thick, dense biofilm | substantial cell attachment |
